Sampled rows, rich in hits. Any-hit rate of the full collection: about 1.8%.
Jurkat NFkB inh: inhibitors of induced NF-kB luciferase reporter, primary screen, TCR NF-kB activation inhibitor project, cell-based, luminescence, uHTS; Jurkat, PMA/ionomycin-induced NF-kB luciferase reporter; 0.53% of 330,000 active; AID 435003, 2010; inhibition, % at 4 µM; in the data active = inhibition above about 50%
NR2E3 ag-1: NR2E3 agonists in two-hybrid cells, primary screen, cell-based, luminescence, CHO-S, Gal4-NCOR/VP16-NR2E3. Photoreceptor-specific nuclear receptor (Homo sapiens), Q9Y5X4. luciferase. inhibition of corepressor binding, % at 3.98 µM. 0.35% of 360,000 active;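 active = inhibition above the mean of all tested compounds plus 3 SD, cut at about 70% in these data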;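 also: 0% = DMSO with NR2E3 transfected cells and 100% = cells lacking NR2E3 construct; higher means lower luciferase signal from less NR2E3 corepressor binding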
Target sequence (Q9Y5X4 whole entry, looked up, the tested form may be a part): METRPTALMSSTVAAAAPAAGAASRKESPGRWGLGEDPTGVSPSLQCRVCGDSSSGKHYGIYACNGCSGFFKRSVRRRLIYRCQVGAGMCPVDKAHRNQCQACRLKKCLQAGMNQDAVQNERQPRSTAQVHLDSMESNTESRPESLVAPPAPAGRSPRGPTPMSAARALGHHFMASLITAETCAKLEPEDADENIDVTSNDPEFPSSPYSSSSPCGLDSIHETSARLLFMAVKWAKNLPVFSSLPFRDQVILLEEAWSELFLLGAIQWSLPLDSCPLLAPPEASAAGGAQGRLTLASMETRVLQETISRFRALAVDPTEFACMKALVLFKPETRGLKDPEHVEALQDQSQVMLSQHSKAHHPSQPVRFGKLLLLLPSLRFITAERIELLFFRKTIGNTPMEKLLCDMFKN
GalR3 antag: GalR3 antagonists in HEK293 cells, primary screen, cell-based, fluorescence readout. Galanin receptor type 3 (Homo sapiens), O60755. HEK293 GalR3-CNG cAMP membrane potential fluorescence; galR3 body fused to GalR1 C-terminus. inhibition, % at 3 µM. 0.44% of 360,000 active. AID 651719, 2012;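 active = inhibition above the screen-wide average plus 3 SD, cut at about 13% in these data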;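 also: forskolin and galanin both at EC90 stimulate the cells; cAMP rise reported by CNG channel membrane potential dye signal; 0% = forskolin plus galanin with DMSO and 100% = forskolin alone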
Target sequence (O60755 1-299 limits assumed): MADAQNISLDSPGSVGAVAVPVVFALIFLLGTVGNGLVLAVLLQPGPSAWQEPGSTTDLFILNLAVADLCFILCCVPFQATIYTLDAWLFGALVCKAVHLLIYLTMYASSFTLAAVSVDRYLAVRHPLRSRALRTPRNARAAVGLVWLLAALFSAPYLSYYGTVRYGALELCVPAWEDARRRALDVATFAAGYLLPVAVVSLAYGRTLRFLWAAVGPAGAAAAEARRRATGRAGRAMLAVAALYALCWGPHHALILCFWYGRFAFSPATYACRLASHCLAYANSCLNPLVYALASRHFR
Gli-Sufu block: Gli-Sufu pathway antagonists, primary screen, luciferase luminescence, Sufu-KO-LIGHT cells, uHTS; AID 588413, 2011; 0.74% of 340,000 active; Sufu-KO-LIGHT fibroblasts, Gli luciferase reporter luminescence; inhibition, % at 5 µM;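 active = inhibition above about 55%, limit read from the data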;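 also: 0% = DMSO-treated cells and 100% = wells with medium but no cells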
NR2E3 ag-2: inhibitors of NR2E3-RetCOR corepressor binding, primary screen, NR2E3 agonist project, biochemical, TR-FRET, GST-NR2E3, biotin-RetCOR; Photoreceptor-specific nuclear receptor (Homo sapiens), Q9Y5X4; 1536-well; inhibition of corepressor binding, % at 4.78 µM; 0.12% of 320,000 active; AID 2300, 2010;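 active = percent inhibition above the cutoff of mean plus 3 SD of all tested compounds, set per screening campaign, cut at about 20% in these data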;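 also: 0% = DMSO wells and 100% = biotin wells as full block of FRET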
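System: GST-NR2E3 and biotin-RetCOR proteins; probe or stimulus: 7 nM biotin-RetCOR; doses: compound at 4.8 µM, single dose; schedule: Compound–protein incubation for 5 h at 4 °C; detection: time-resolved FRET; read-out: percent inhibition; controls: biotin wells as high control, 0.6% DMSO wells as low control; format: 1536-well plates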
697 NFkB inh: inhibitors of PMA/ionomycin-induced NF-kB reporter, 697 cells, primary screen, B-cell NF-kB inhibitor project, cell-based, luminescence, uHTS. 0.33% of 330,000 active. inhibition, % at 4 µM. 697 B-cell NF-kB luciferase reporter, 16 h; in the data active = inhibition above about 35%
NR2E3 ag confirm-1: NR2E3 agonists, confirmation, biochemical, TR-FRET | cell-free NR2E3 corepressor release, 5 h | shares compounds with NR2E3 ag-2 | activation (reported as inhibition), % at 3.98 µM | AID 2379, 2010 | 39% of 360 active; in the data active = activation above about 20%
PPARg-NCOR2 ag: agonists of PPARg-NCOR2 corepressor interaction, counter-screen for NR2E3 agonist project, biochemical, TR-FRET. AID 504787, 2011. inhibition, % at 3.98 µM. TR-FRET PPARg-NCOR2 coregulator interaction. shares compounds with NR2E3 ag-2. 45% of 360 active; in the data active = inhibition above about 20%;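 also: 0% = DMSO vehicle and 100% = wells without protein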
Jurkat NFkB conf: PMA/ionomycin-induced NF-kB reporter inhibitors, Jurkat retest, confirmation, T-cell NF-kB inhibitor project, cell-based, luminescence, single concentration; 27% of 2,700 active; AID 435020, 2010; shares compounds with Jurkat NFkB inh; inhibition, % at 4 µM; Jurkat NF-kB luciferase, 16 h;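 active = inhibition reaching about 45% at 4 µM in either replicate, limit read from the data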;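 also: plate controls were PMA/ionomycin stimulated DMSO wells for no effect and unstimulated DMSO wells for full effect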
NR2E3 ag confirm-2: NR2E3 agonist confirmation in cells, cell-based, luminescence, CHO-S two-hybrid; shares compounds with NR2E3 ag-1; CHO-S mammalian two-hybrid NR2E3-NCOR, luciferase luminescence; inhibition, % at 3.98 µM; 51% of 2,300 active; AID 624378, 2012;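 active = average inhibition above a cutoff equal to the mean inhibition of all tested compounds plus one SD, cut at about 70% in these data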;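 also: 0% = DMSO in NR2E3 cells and 100% = DMSO in cells lacking NR2E3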
GAL4-VP16 luc: GAL4-VP16 reporter modulators, confirmation, counter-screen for NR2E3 agonist project, cell-based, luminescence, CHO-S, high throughput. shares compounds with NR2E3 ag-1. CHO-S GAL4-VP16 luciferase reporter. inhibition, % at 3.98 µM. 29% of 2,300 active;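 active = mean inhibition above a cutoff equal to the average over all tested compounds plus one standard deviation, cut at about 70% in these data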;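 also: luciferase from a UAS reporter driven by GAL4-VP16 transactivation; 0% = DMSO with VP16-transfected cells and 100% = DMSO with cells lacking VP16; higher means less reporter light so more repression of VP16 activity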
* = called active by the depositor; . = no result shown.

SMILES	Jurkat NFkB inh	NR2E3 ag-1	GalR3 antag	Gli-Sufu block	NR2E3 ag-2	697 NFkB inh	others
CN(C)c1ccc(C=C(C#N)C#N)cc1	-8	7	-1	-5	3	-25
Cn1ncnc2c(=O)n(C)c(=O)nc1-2	55*	104*	.	94*	32*	14	NR2E3 ag confirm-1=36*;PPARg-NCOR2 ag=66*;Jurkat NFkB conf=99*;NR2E3 ag confirm-2=98*;GAL4-VP16 luc=97*
c1ccc(-c2cc(-c3ccccc3)[n+](-c3ccccc3)c(-c3ccccc3)c2)cc1	10	-9	-8	73*	4	-77
c1ccc(Cc2cnc(N3CCNCC3)nc2)cc1	.	.	-7	.	.	.
Cc1cc(N2CCNC[C@H]2C)ccc1N1CCN[C@H](C)C1	.	.	-1	.	.	.
C/C=C/CC#N	-4	4	2	2	2	15
CC(=O)OC1CC2(O)C3CCC4CC(O)CCC4(C)C3CCC2(C)C1C1=CC(=O)OC1 (configuration not stated)	.	3	21*	1	.	.
CC[C@@H]1C[C@H]2CC[C@H](O2)[C@H](C)C(=O)O[C@@H](C)C[C@@H]2CC[C@@H](O2)[C@@H](C)C(=O)O[C@H](C)C[C@H]2CC[C@H](O2)[C@H](C)C(=O)O[C@@H](C)C[C@@H]2CC[C@@H](O2)[C@@H](C)C(=O)O1	.	.	-1	.	.	.
CCCCn1c(NC(=O)c2ccc(Br)o2)c(C(=O)OCC)c2nc3ccccc3nc21	13	-9	-7	6	30*	8
O=C(NCCN1CCC2(CC1)C(=O)NCN2c1ccccc1)c1cccc(F)c1	.	.	-6	.	.	.
C[C@H]1O[C@@H](OC2CC[C@]3(C=O)[C@H]4CC[C@]5(C)[C@@H](C6=CC(=O)OC6)CC[C@]5(O)[C@@H]4CC[C@]3(O)C2)CC2OC(C)(C)OC21 (some centres not stated)	.	-12	34*	13	-3	.
O=C(NC1CN2CCC1CC2)c1ccc(Cl)cc1 (configuration not stated)	.	.	0	.	.	.
CC(=O)OC1CC(OC2C(O)CC(OC3C(O)CC(OC4CCC5(C)C(CCC6C5CCC5(C)C(C7=CC(=O)OC7)C(O)CC65O)C4)OC3C)OC2C)OC(C)C1OC1OC(CO)C(O)C(O)C1O (configuration not stated)	.	13	34*	-1	.	.
Cc1cc(N2CCNC[C@H]2C)ccc1N1CCN[C@@H](C)C1	.	.	-6	.	.	.
O=c1c2ccccc2[nH]c(=S)n1-c1ccc(Br)cc1	-12	-20	-4	-6	36*	-9	NR2E3 ag confirm-1=-7;PPARg-NCOR2 ag=-4
O=C1C2CC=CCC2C(=O)N1SC(Cl)(Cl)Cl (configuration not stated)	.	.	35*	.	.	.
COc1ccc2c(c1)/C(=C/c1cnc[nH]1)C(=O)N2	55*	81*	2	-23	-11	-182	Jurkat NFkB conf=42;NR2E3 ag confirm-2=86*;GAL4-VP16 luc=25
OC1CN2CCC(O)C2C(O)C1O (configuration not stated)	.	.	-7	.	.	.
COC1CCC(OC2CC(C3(C)CCC4(CC(O)C(C)C(C(C)/C=C(\C)C(=O)C(C)CC(C)C(=O)O)O4)O3)OC3(OC(C4OC(O)(CO)C(C)CC4C)CC3C)C2C)OC1C (configuration not stated)	.	46	-6	77*	.	.
O=C(NCCN1CCC2(CC1)C(=O)NCN2c1ccccc1)c1cccnc1Cl	.	.	-6	.	.	.
C=C(C)[C@@]12OC3(c4ccccc4)O[C@@H]1C1[C@@H]4O[C@]4(CO)[C@@H](O)[C@]4(O)C(=O)C(C)=C[C@H]4[C@@]1(O3)[C@H](C)[C@H]2OC(=O)/C=C/C=C/c1ccccc1 (some centres not stated)	81*	-10	.	18	-5	-49	Jurkat NFkB conf=48
CC12CCC3C(CCC4(O)CC(O)CCC34C=NO)C1(O)CCC2C1=COC(=O)C1 (configuration not stated)	.	-7	23*	8	.	.
CCOC(=O)C(NC(C)=O)C(OC(C)=O)c1cccc(N(CCCl)CCCl)c1 (configuration not stated)	11	-6	13*	-1	0	8
C[C@H]1[C@H](OC(=O)CCC(=O)NCc2ccc(C(=O)O)cc2)O[C@@H]2O[C@@]3(C)CC[C@H]4[C@H](C)CC[C@@H]1C24OO3	9	93*	.	89*	-2	15
COc1cc(CCN)c(OC)cc1C	.	.	-9	.	.	.
CC(=O)NC(Cc1ccc(N(CCCl)CCCl)cc1)C(=O)O (configuration not stated)	11	-5	-3	8	-1	11
CCOc1ccc(-n2c(-c3ccoc3)nc3ccccc3c2=O)cc1	-4	-14	-6	2	-1	-14
